The source made the active and inactive calls. The calls are words filed in the database; no cut-off is given here.
Key:
Bos taurus [1] = species on record: Bos taurus; assay: Inhibition of [3H]colchicine binding to bovine tubulin at 1 uM measured after 10 mins by scintillation counting
Procedure, shortened: (§1)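 Purified bovine brain tubulin at 1.0 µM was mixed with 5.0 µM [3H]colchicine and inhibitor, plus components that stabilize colchicine binding, in 5% DMSO; tubulin was added last, on ice. Binding ran 10 min at 37 °C and was stopped with ice water. Mixtures were filtered through stacked DEAE-cellulose filters, and bound radiolabel was measured by scintillation counting.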

NCI-H460 = assay: Cytotoxicity against human NCI-H460 cells assessed as inhibition of cell growth measured after 48 hrs by SRB assay; format: functional
OVCAR-4 = assay: Cytotoxicity against human OVCAR-4 cells assessed as inhibition of cell growth measured after 48 hrs by SRB assay; format: functional
786-0 = assay: Cytotoxicity against human 786-0 cells assessed as inhibition of cell growth measured after 48 hrs by SRB assay; format: functional
IGROV-1 = assay: Cytotoxicity against human IGROV-1 cells assessed as inhibition of cell growth measured after 48 hrs by SRB assay; format: functional
U-251 [2] = assay: Cytotoxicity against human U251 cell line assessed as inhibition of cell growth after 48 hrs by SRB assay; format: functional, cell-based; conditions: U-251, 48 h
[3] = Relative resistance, ratio of IC50 for antiproliferative activity against human SK-OV-3 MDR-1-6/6 cells expressing Pgp to IC50 antiproliferative activity against human SK-OV-3 cells; format: functional
HCT-116 = assay: Cytotoxicity against human HCT-116 cells assessed as inhibition of cell growth measured after 48 hrs by SRB assay; format: functional
SK-MEL-2 = assay: Cytotoxicity against human SK-MEL-2 cells assessed as inhibition of cell growth measured after 48 hrs by SRB assay; format: functional
OVCAR-3 = assay: Cytotoxicity against human OVCAR-3 cells assessed as inhibition of cell growth measured after 48 hrs by SRB assay; format: functional
MOLT-4 = assay: Cytotoxicity against human MOLT-4 cells assessed as inhibition of cell growth measured after 48 hrs by SRB assay; format: functional
NCI-H522 = assay: Cytotoxicity against human NCI-H522 cells assessed as inhibition of cell growth measured after 48 hrs by SRB assay; format: functional
SNB-19 = assay: Cytotoxicity against human SNB-19 cells assessed as inhibition of cell growth measured after 48 hrs by SRB assay; format: functional
OVCAR-5 = assay: Cytotoxicity against human OVCAR-5 cells assessed as inhibition of cell growth measured after 48 hrs by SRB assay; format: functional
HOP-62 = assay: Cytotoxicity against human HOP-62 cells assessed as inhibition of cell growth measured after 48 hrs by SRB assay; format: functional
UO-31 = assay: Cytotoxicity against human UO-31 cells assessed as inhibition of cell growth measured after 48 hrs by SRB assay; format: functional
DU-145 = assay: Cytotoxicity against human DU-145 cells assessed as inhibition of cell growth measured after 48 hrs by SRB assay; format: functional
OVCAR-8 = assay: Cytotoxicity against human OVCAR-8 cells assessed as inhibition of cell growth measured after 48 hrs by SRB assay; format: functional
SNB-75 = assay: Cytotoxicity against human SNB-75 cells assessed as inhibition of cell growth measured after 48 hrs by SRB assay; format: functional
NCI/ADR-RES = assay: Cytotoxicity against human NCI/ADR-RES cells assessed as inhibition of cell growth measured after 48 hrs by SRB assay; format: functional
HCC 2998 = assay: Cytotoxicity against human HCC 2998 cells assessed as inhibition of cell growth measured after 48 hrs by SRB assay; format: functional
SK-MEL-28 = assay: Cytotoxicity against human SK-MEL-28 cells assessed as inhibition of cell growth measured after 48 hrs by SRB assay; format: functional
[4] = Toxicity in NCr athymic nude nu/nu mouse xenografted human U251 cells assessed as body weight change at 50 mg/kg once in a week relative to temozolomide; format: organism-based; conditions: in vivo, 17.5 mg/kg, 168 h, in the assay text read “17.5 mg/kg twice in a week” for “50 mg/kg once in a week”
Procedure, shortened: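 NCr athymic nu/nu nude mice (8 wk; equal numbers of males and females) received 500,000 U251 glioma cells in the lateral flank. Once tumors were visible, mice were dosed with carrier (5% DMSO, 5% Kolliphor-15, 90% normal saline), temozolomide at 50 mg/kg/wk, or test compound at 17.5 mg/kg twice weekly until the end of the study. Body weight was monitored and tumors were caliper-measured twice weekly; n=6–8.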

M14 = assay: Cytotoxicity against human M14 cells assessed as inhibition of cell growth measured after 48 hrs by SRB assay; format: functional
Malme-3M = assay: Cytotoxicity against human Malme-3M cells assessed as inhibition of cell growth measured after 48 hrs by SRB assay; format: functional
SK-OV-3 [5] = assay: Antiproliferative activity against human SK-OV-3 cells assessed as decrease in cell growth measured after 48 hrs by SRB method; format: functional, cell-based; conditions: SK-OV-3, 48 h
MDA-MB-231 = assay: Cytotoxicity against human MDA-MB-231 cells assessed as inhibition of cell growth measured after 48 hrs by SRB assay; format: functional
SF-268 = assay: Cytotoxicity against human SF-268 cells assessed as inhibition of cell growth measured after 48 hrs by SRB assay; format: functional
BT-549 = assay: Cytotoxicity against human BT-549 cells assessed as inhibition of cell growth measured after 48 hrs by SRB assay; format: functional
[6] = Cytotoxicity against human SK-MEL-5 cells assessed as inhibition of cell growth measured after 48 hrs by SRB assay; format: functional
HT-29 = assay: Cytotoxicity against human HT-29 cells assessed as inhibition of cell growth measured after 48 hrs by SRB assay; format: functional
NCI-H23 = assay: Cytotoxicity against human NCI-H23 cells assessed as inhibition of cell growth measured after 48 hrs by SRB assay; format: functional
SF-295 = assay: Cytotoxicity against human SF-295 cells assessed as inhibition of cell growth measured after 48 hrs by SRB assay; format: functional
U-251 [7] = assay: Antitumour activity against human U251 cells xenografted in NCr athymic nude nu/nu mouse assessed as decrease in tumour growth at 17.5 mg/kg twice in a week; format: functional, organism-based
RXF 393 = assay: Cytotoxicity against human RXF 393 cells assessed as inhibition of cell growth measured after 48 hrs by SRB assay; format: functional
UACC-62 = assay: Cytotoxicity against human UACC-62 cells assessed as inhibition of cell growth measured after 48 hrs by SRB assay; format: functional
[8] = Antiproliferative activity against human SK-OV-3 MDR-1-6/6 cells expressing Pgp assessed as decrease in cell growth measured after 48 hrs by SRB method; format: functional; conditions: SK-OV-3, 48 h
Bos taurus [9] = species on record: Bos taurus; assay: Inhibition of [3H]colchicine binding to bovine tubulin at 5 uM measured after 10 mins by scintillation counting; procedure, shortened: as §1
SR = assay: Cytotoxicity against human SR cells assessed as inhibition of cell growth measured after 48 hrs by SRB assay; format: functional
SK-OV-3 [10] = assay: Cytotoxicity against human SK-OV-3 cells assessed as inhibition of cell growth measured after 48 hrs by SRB assay; format: functional
HL-60(TB) = assay: Cytotoxicity against human HL-60(TB) cells assessed as inhibition of cell growth measured after 48 hrs by SRB assay; format: functional

Compound `COc1cccc2cc(N(C)c3nc(C)nc4c3CCC4)ccc12` has an inhibition (Bos taurus [1]) of 86%, a GI50 (NCI-H460) of less than 10 nM and a GI50 (OVCAR-4) of 10.9 nM. For the same compound, the GI50 (786-0) was less than 10 nM, the GI50 (IGROV-1) was less than 10 nM and the IC50 (U-251 [2]) was 17.6 nM. For the same compound, the “Ratio IC50” value [3] was 2.1, the GI50 (HCT-116) was less than 10 nM and the GI50 (SK-MEL-2) was less than 10 nM. It also gave a GI50 (OVCAR-3) of less than 10 nM, a GI50 (MOLT-4) of less than 10 nM and a GI50 (NCI-H522) of less than 10 nM. The GI50 (SNB-19) was less than 10 nM, the GI50 (OVCAR-5) was less than 10 nM and the GI50 (HOP-62) was less than 10 nM. It also gave a GI50 (UO-31) of 10.7 nM, a GI50 (DU-145) of less than 10 nM and a GI50 (OVCAR-8) of less than 10 nM. The GI50 (SNB-75) was 1890 nM, the GI50 (NCI/ADR-RES) was less than 10 nM and the GI50 (HCC 2998) was less than 10 nM. The GI50 (SK-MEL-28) was 5630 nM, the Activity [4] was “Non-Toxic” and the GI50 (M14) was less than 10 nM. For the same compound, the GI50 (Malme-3M) was 11500 nM, the IC50 (SK-OV-3 [5]) was 2.7 nM and the GI50 (MDA-MB-231) was less than 10 nM. For the same compound, the GI50 (SF-268) was less than 10 nM, the GI50 (BT-549) was less than 10 nM and the GI50 [6] was less than 10 nM. The GI50 (HT-29) was less than 10 nM, the GI50 (NCI-H23) was less than 10 nM and the GI50 (SF-295) was less than 10 nM. The inhibition (U-251 [7]) was “Active”, the GI50 (RXF 393) was less than 10 nM and the GI50 (UACC-62) was 1490 nM. The IC50 [8] was 5.7 nM, the inhibition (Bos taurus [9]) was 98% and the GI50 (SR) was less than 10 nM. The GI50 (SK-OV-3 [10]) was less than 10 nM and the GI50 (HL-60(TB)) was less than 10 nM.
